One may read the IC50 as the midpoint of a concentration-inhibition curve. Lower therefore signals greater potency in that assay. As a reminder, the inhibition is the relative decrease from the control value, in per cent. Higher therefore signals strong suppression. Usually Inhibition stands for the percentage by which the read-out fell short of the control.

One assay is filed under the species Homo sapiens. The assay can be described thus: Inhibition of the production of Interleukin-1-beta from human peripheral blood monocytes stimulated with lipopolysaccharide (LPS). In kind it is functional. Summed up: (§1)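 Human monocytes elutriated from whole blood, 2×10^6 cells/well in RPMI 1640 + 5% FBS. Drug in DMSO (1.0 μL) added, 60 min preincubation, then LPS (Salmonella typhimurium; 1.0 μg/mL stock, 20 μL/well). After 20 h, supernatant IL-1β by ELISA; MTT viability on cells.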
`COc1cc(OC)c(C(=O)/C=C/c2ccccc2)c(OC)c1` returned an IC50 of 1250 nM.

For the next assay, the system named is Mus musculus. Nature of the assay: In vivo activity expressed as percentage survival at 600 mg/kg in mouse septic shock model. In kind it is functional. The method in brief:
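Female C57Bl/6 mice (18–20 g), groups of 10, given LPS ip (E. coli 0127:B8, in 0.9% saline, 40 mg/kg). Compound in 0.25% methylcellulose (beadmilled 60 min) dosed orally by gavage 20 min later (0.1 mL/g), then every 4 h for 24 h; vehicle controls. Deaths recorded over 3 days; percent survival, χ² at p<0.05, mean of three experiments.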
Regarding `COc1cc(OC)c(C(=O)/C=C/c2ccc(C(=O)Nc3cccnc3)cc2)c(OC)c1`, the survival at 600 mg/kg is 50%. On the same count and under the same terms, under `COC(=O)c1ccccc1C(=O)/C=C/c1ccc(C(=O)Nc2nccs2)cc1` stands 30%. The same measure, in the same setting: under `COC(=O)c1ccccc1C(=O)/C=C/c1ccccc1` stands 20%.

In the case of `COc1cc(OC)c(C(=O)/C=C/c2ccc(C(=O)Nc3nccs3)cc2)c(OC)c1`, the survival at 600 mg/kg stood at 55%.

The species named for another assay is Homo sapiens. The assay can be described thus: (§2) Inhibition of the production of Interleukin-1-beta from human peripheral blood monocytes stimulated with lipopolysaccharide (LPS) at 10 uM. It counts as functional.
Regarding `COC(=O)c1ccc(C(=O)/C=C/c2ccccc2)cc1`, the inhibition at 10 µM was 5%. The same measure, in the same setting: next, `O=C(/C=C/c1ccccc1)c1ccc([N+](=O)[O-])cc1`: 0%; `CCOc1ccc(C(=O)/C=C/c2ccccc2)cc1`: 15%; `COc1cc(OC)c(C(=O)/C=C(\C)c2ccccc2)c(OC)c1`: 0%.

Consider `COc1ccc(C(=O)/C=C/c2ccccc2)cc1OC` [3',4'-DIMETHOXYCHALCONE], for which the inhibition at 10 µM turned out to be 44%.

`COc1ccc(C(=O)/C=C/c2ccccc2)cc1` [4'-METHOXYCHALCONE] returned an inhibition at 10 µM of 29%.

In the case of `COc1cc(OC)c(C(=O)C=C(c2ccccc2)c2ccccc2)c(OC)c1`, the inhibition at 10 µM is 0%. As to `O=C(O)c1ccccc1C(=O)/C=C/c1ccccc1`, the inhibition at 10 µM is 37%.

The species named for another assay is Homo sapiens. Described as §2. In kind it is functional. The method in brief:
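Elutriated human monocytes in RPMI 1640 + 5% FBS, drug added in DMSO 60 min before LPS (Salmonella typhimurium). Tested at 10 μM, the highest concentration assayed. After 20 h, supernatant IL-1β measured by ELISA in duplicate; percent inhibition vs control; MTT viability checked.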
In the case of `COc1cc(OC)c(C(=O)NCc2ccccc2)c(OC)c1`, the inhibition at 10 µM amounted to 0%. As for `COc1cc(OC)c(C(=O)c2ccc(-c3ccccc3)cc2)c(OC)c1`, the inhibition at 10 µM was 26%. The same measure, in the same setting: next, `COc1cc(OC)c(NC(=O)/C=C/c2ccccc2)c(OC)c1`: 0%; `COc1cc(OC)c(C/C=C/c2ccccc2)c(OC)c1`: 0%; `CS(=O)(=O)Nc1ccccc1C(=O)/C=C/c1ccccc1`: 0%. In the case of `O=C(Nc1nccs1)c1ccc(/C=C/C(=O)c2ccccc2C(=O)O)cc1`, the inhibition at 10 µM stood at 22%. On the same count and under the same terms, under `COc1cc(OC)c(C(=O)CCc2ccccc2)c(OC)c1` stands 0%. `COc1cc(C(=O)/C=C/c2ccc(N(C)C)cc2)cc(OC)c1OC` had an inhibition at 10 µM of 0%.

The species entered for the next assay is Homo sapiens. Nature of the assay: (§3) Inhibition of the production of Interleukin-1-beta from human peripheral blood monocytes stimulated with lipopolysaccharide (LPS). In kind it is functional. Summed up:
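Drug in DMSO (1.0 μL) added, 60 min preincubation, then LPS (Salmonella typhimurium; 1.0 μg/mL stock, 20 μL/well). After 20 h, supernatant IL-1β by ELISA; MTT viability on cells.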
In turn, `O=C(/C=C/c1ccccc1)c1cccs1` registered an IC50 of 5750 nM. Same read-out and setting: under `CCOc1ccccc1C(=O)/C=C/c1ccccc1` stands 609 nM; under `COc1cc(OC)c(C(=O)/C=C/c2cccnc2)c(OC)c1`, 1330 nM. Same read-out and setting: under `O=C(/C=C/c1ccccc1)c1ccccn1` stands 6200 nM; under `COc1cc(OC)c(C(=O)/C=C/c2ccccn2)c(OC)c1`, 596 nM. Molecule `COc1cc(OC)c(C(=O)/C=C/c2ccc(C(=O)Nc3cccnc3)cc2)c(OC)c1` had an IC50 of 793 nM. The same measure, in the same setting: under `COc1cccc(OC)c1C(=O)/C=C/c1ccccc1` stands 1150 nM.

Molecule `COc1cc(C(=O)/C=C/c2ccccc2)cc(OC)c1OC` displayed an IC50 of 1840 nM. Still for that read-out and setting: next, `COc1cc(OC)c(C(=O)/C=C/c2ccc(C(=O)Nc3ccccc3)cc2)c(OC)c1`: 803 nM; `COC(=O)c1ccc(/C=C/C(=O)c2c(OC)cc(OC)cc2OC)cc1`: 1930 nM; `Cc1cc(C)c(C(=O)/C=C/c2ccccc2)c(C)c1`: 6500 nM. The molecule `O=C(/C=C/c1ccccc1)c1c2ccccc2cc2ccccc12` returned an IC50 of 1410 nM.

Regarding `COc1cc(OC)c(C(=O)/C=C/c2cccc(C(=O)Nc3nccs3)c2)c(OC)c1`, the IC50 amounted to 503 nM. `COc1cc(OC)c(C(O)/C=C/c2ccccc2)c(OC)c1` (configuration not stated) displayed an IC50 of 5400 nM. On the same count and under the same terms, next, `COc1cc(OC)c(C(=O)/C=C/c2cccc(C(=O)Nc3cccnc3)c2)c(OC)c1`: 1630 nM; `COc1cc(OC)c(C(=O)/C=C/c2c(F)cccc2F)c(OC)c1`: 1290 nM; `O=C(/C=C/c1ccccc1)c1ccccc1` [CHALCONE]: 6280 nM. In turn, `COC(=O)c1ccccc1C(=O)/C=C/c1ccc(C(=O)Nc2nccs2)cc1` returned an IC50 of 2030 nM. Regarding `CCOc1ccccc1C(=O)/C=C/c1ccncc1`, half-maximal inhibition (IC50) required 1650 nM.

`COc1cccc(/C=C/C(=O)c2ccccc2)c1OC`: the IC50 was 2000 nM. The molecule `COc1cc(OC)c(C(=O)/C=C/c2cccc(C(=O)Nc3ccccc3)c2)c(OC)c1` returned an IC50 of 577 nM.

In turn, `O=C(/C=C/c1ccccc1)c1ccccc1OCc1ccccc1` registered an IC50 of 2230 nM. Same read-out and setting: next, `COc1cc(OC)c(C(=O)/C=C/c2cccc(C(=O)O)c2)c(OC)c1`: 6760 nM.

Take `COc1ccccc1C(=O)/C=C/c1ccccc1`: the IC50 stood at 2230 nM.

For the molecule `COC(=O)c1ccccc1C(=O)/C=C/c1ccccc1`, inhibition was half-maximal at 1950 nM (IC50). Still for that read-out and setting: next, `CN(C)c1ccccc1C(=O)/C=C/c1ccccc1`: 1770 nM.

`O=C(/C=C/c1ccccc1)c1c(Cl)cccc1Cl`: the IC50 stood at 1080 nM. Consider `COc1cc(OC)c(C(=O)/C(C)=C/c2ccccc2)c(OC)c1`, for which 5170 nM corresponded to half-maximal inhibition (IC50). With `COC(=O)c1cccc(/C=C/C(=O)c2c(OC)cc(OC)cc2OC)c1`, inhibition was half-maximal at 1650 nM (IC50).

As for `COc1cc(OC)c(C(=O)/C=C/c2ccc(C(=O)Nc3nccs3)cc2)c(OC)c1`, the IC50 was found to be 355 nM. Still for that read-out and setting: under `COc1cc(OC)c(C(=O)/C=C/c2ccc(C(=O)N(C)c3nccs3)cc2)c(OC)c1` stands 1010 nM. As for `COc1cc(OC)c(C(=O)/C=C/c2nccn2C)c(OC)c1`, the IC50 was 3800 nM.

`CN(C)C(=O)c1ccccc1C(=O)/C=C/c1ccccc1`: the IC50 was 5500 nM.

The molecule `COc1ccc(/C=C/C(=O)c2ccccc2)cc1OC` displayed an IC50 of 2330 nM. As to `COc1cc(OC)c(C(=O)/C=C/c2cnccn2)c(OC)c1`, it took 693 nM to reach half-maximal inhibition (IC50). The molecule `COc1cc(OC)c(C(=O)/C=C/c2ccc(C(=O)N(C)C)cc2)c(OC)c1` returned an IC50 of 2800 nM. On the same count and under the same terms, next, `COc1cccc(/C=C/C(=O)c2c(OC)cc(OC)cc2OC)c1`: 1800 nM; `O=C(/C=C/c1ccccc1)c1ccccc1[N+](=O)[O-]`: 1520 nM.

`COc1cc(OC)c(C(=O)/C=C/c2ccc(C(N)=O)cc2)c(OC)c1` registered an IC50 of 1790 nM. Still for that read-out and setting: next, `O=C(/C=C/c1ccccc1)c1ccccc1Br`: 1660 nM; `O=C(/C=C/c1ccccc1)c1ccc(O)cc1` [4'-HYDROXYCHALCONE]: 6130 nM; `COc1ccc(C(=O)/C=C/c2ccccc2)c(OC)c1OC`: 1710 nM. In turn, `COc1cc(OC)c(C(=O)/C=C/c2ccncc2)c(OC)c1` yielded an IC50 of 592 nM. On the same count and under the same terms, under `CC(=O)Nc1ccccc1C(=O)/C=C/c1ccccc1` stands 1730 nM; under `O=C(/C=C/c1ccccc1)c1ccccc1C(F)(F)F`, 748 nM; under `COc1cccc(C(=O)/C=C/c2ccccc2)c1OC`, 1670 nM. Consider `O=C(/C=C/c1ccccc1)c1ccccc1NS(=O)(=O)C(F)(F)F`, for which half-maximal inhibition (IC50) was put at 5850 nM. The same measure, in the same setting: next, `COc1cc(OC)c(C(=O)/C=C/c2ccnc3ccccc23)c(OC)c1`: 311 nM; `O=C(/C=C/c1ccccc1)c1ccccc1O` [2'-HYDROXYCHALCONE]: 4300 nM. The same measure, in the same setting: next, `COc1cc(OC)c(C(=O)/C=C/c2ccc(C(=O)O)cc2)c(OC)c1`: 6230 nM.

For a further assay, the species on record is Homo sapiens. The description is as §3. It counts as functional. The method in brief: as §1
`COc1cc(OC)c(C(/C=C/c2ccccc2)=N/O)c(OC)c1` yielded an Inhibition of 34%.

The values are drawn from ChEMBL document CHEMBL1126690, “2'-substituted chalcone derivatives as inhibitors of interleukin-1 biosynthesis” (J Med Chem, 1993).
